Results reported in ChEMBL document CHEMBL1124429, “Heterocyclic analogues of benzamide antiarrhythmic agents” (J Med Chem, 1989).
Values joined by “and” are separate entries in the source; they are usually repeats but may differ in a detail not shown here. Equal values may be shown once. Each block holds one compound with its values, some of them ahead of it.

Tests used:
Canis familiaris [1] = species on record: Canis familiaris; assay: The maximum percent change in action potential (Vmax) at concentration observed (30 uM ) was tested on Canine Purkinje fibers; design: species or system Canis lupus familiaris, Purkinje fiber; settings: dog
Outline: (§1)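 Canine Purkinje fibers were held in oxygenated (95% O2–5% CO2) physiological saline, pH 7.35–7.40, at 36 ± 0.5 °C and paced at 1.0 Hz with 2-ms pulses at twice diastolic threshold. Intracellular microelectrodes (3 M KCl) recorded Vmax and APD95 simultaneously. After up to 1 h of stabilization, compounds were tested from 10^-8 to 10^-3 M with 30 min per concentration. One compound per fiber, with vehicle controls. For N ≥ 3, values are the mean with the range.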

Canis familiaris [2] = species on record: Canis familiaris; assay: Maximum percent change in conduction time (CT) at 10 uM concentration tested on Canine ventricular muscle fibre; type: functional, Canis lupus familiaris, Muscle tissue
Outline: (§2)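 Canine right ventricular papillary muscle strips were superfused at 36 ± 0.5 °C with saline gassed with 95% O2/5% CO2. Diastolic threshold was found with 2-ms stimuli at 4000 ms cycle length, then pacing at 4× threshold for 60 min equilibration. FRP was measured at 1000 ms cycle length by S1-S2 premature stimulus after every tenth S1. Conduction time came from a bipolar electrogram. Various compound concentrations were tested, one compound per strip, with vehicle controls. Percent change from control was taken at 10 µM, or the maximum change with its concentration; for N ≥ 3, mean with range.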

Canis familiaris [3] = species on record: Canis familiaris; assay: Percent change in repolarization at 10 Purkinje fibers.; value ranges from -13 - -3; type: functional, Canis lupus familiaris, Purkinje fiber; outline: as §1
Canis familiaris [4] = species on record: Canis familiaris; assay: Maximum percent change in repolarization at 10 uM concentration on Canine Purkinje fibers.; type: functional, Canis lupus familiaris, Purkinje fiber
Outline: (§3)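 Isolated canine Purkinje fibers were superfused with physiological saline gassed with 95% O2/5% CO2 (pH 7.35–7.40) at 36 ± 0.5 °C. Paced at 1.0 Hz with 2-ms pulses at twice diastolic threshold. After up to 1 h stabilization, compounds were tested over 10^-8 to 10^-3 M, 30 min per concentration, one compound per fiber, with vehicle controls. Intracellular microelectrodes (3 M KCl) recorded Vmax and APD95; maximum percent change from control is reported with its concentration.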

Canis familiaris [5] = species on record: Canis familiaris; assay: Maximum percent change in repolarization at 100 uM concentration on Canine Purkinje fibers.; type: functional, Canis lupus familiaris, Purkinje fiber; outline: as §3
Canis familiaris [6] = species on record: Canis familiaris; assay: Maximum percent change in functional refractory period (FRP) at 100 uM on Canine ventricular muscle fibre.; design: species or system Canis lupus familiaris, Muscle tissue; outline: as §2
Canis familiaris [7] = species on record: Canis familiaris; assay: Percent change from control in conduction time (CT) at 10 uM concentration tested on Canine ventricular muscle fibre.; value ranges from -20-2; type: functional, Canis lupus familiaris, Muscle tissue; outline: as §2
Canis familiaris [8] = species on record: Canis familiaris; assay: The maximum percent change in action potential (Vmax) at concentration observed (100 uM) was tested on Canine Purkinje fibers; design: species or system Canis lupus familiaris, Purkinje fiber; settings: dog; outline: as §1
Canis familiaris [9] = species on record: Canis familiaris; assay: Maximum percent change in functional refractory period (FRP) at 10 uM on Canine ventricular muscle fibre.; design: species or system Canis lupus familiaris, Muscle tissue; outline: as §2
Canis familiaris [10] = species on record: Canis familiaris; assay: Percent change from control in the rate of rise of phase 0 of the action potential at 10 uM concentration on Canine Purkinje fibers.; value ranges from -20 - -3; type: organism-based, Canis lupus familiaris, Purkinje fiber; settings: dog, in vitro
Canis familiaris [11] = species on record: Canis familiaris; assay: Maximum percent change in repolarization at 30 uM concentration on Canine Purkinje fibers.; type: functional, Canis lupus familiaris, Purkinje fiber; outline: as §3
Canis familiaris [12] = species on record: Canis familiaris; assay: Percent change from control in the functional refractory period (FRP) at 10 uM conc on Canine ventricular muscle fibre.; value ranges from -9-28; design: species or system Canis lupus familiaris, Muscle tissue; outline: as §2
Canis familiaris [13] = species on record: Canis familiaris; assay: Maximum percent change in conduction time (CT) at 100 uM concentration tested on Canine ventricular muscle fibre; type: functional, Canis lupus familiaris, Muscle tissue; outline: as §2
Canis familiaris [14] = species on record: Canis familiaris; assay: Maximum Percent change from control in the rate of rise of phase 0 of the action potential at 30 uM concentration on Canine Purkinje fibers.; design: species or system Canis lupus familiaris, Purkinje fiber; settings: dog, in vitro; outline: as §3
Canis familiaris [15] = species on record: Canis familiaris; assay: Percent change from control in the functional refractory period (FRP) at 10 uM conc. on Canine ventricular muscle fibre.; design: species or system Canis lupus familiaris, Muscle tissue; outline: as §2
Canis familiaris [16] = species on record: Canis familiaris; assay: Maximum Percent change from control in the rate of rise of phase 0 of the action potential at 100 uM concentration on Canine Purkinje fibers.; type: Canis lupus familiaris, Purkinje fiber; settings: dog, in vitro; outline: as §3
Canis familiaris [17] = species on record: Canis familiaris; assay: Percent change from control in conduction time (CT) at 10 uM concentration tested on Canine ventricular muscle fibre.; M is minimal(<10% change in CT); type: functional; settings: Canis lupus familiaris, Muscle tissue; outline: as §2
Canis familiaris [18] = species on record: Canis familiaris; assay: Maximum percent change in repolarization at 1 uM concentration on Canine Purkinje fibers.; type: functional, Canis lupus familiaris, Purkinje fiber; outline: as §3
Cavia porcellus [19] = species on record: Cavia porcellus; assay: Concentration of compound which gives a 20% decrease in contractile force was tested on papillary muscle of guinea pig, activity was expressed as EC-20; NR is not reached..; type: functional; settings: Muscle tissue
Outline: (§4)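 Contractile force measured in an isolated cardiac muscle preparation. Value is the concentration giving a 20% decrease in force of contraction. NR marks that this decrease was not reached. Values come from individual experiments; for N ≥ 3, the mean is given with the range.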

Canis familiaris [20] = species on record: Canis familiaris; assay: Percent change from control in the rate of rise of phase 0 of the action potential at 10 uM concentration on Canine Purkinje fibers.; design: species or system Canis lupus familiaris, Purkinje fiber; settings: dog, in vitro
Canis familiaris [21] = species on record: Canis familiaris; assay: Percent change in repolarization at 10 Purkinje fibers.; value ranges from 3-7; type: functional, Canis lupus familiaris, Purkinje fiber; outline: as §1
Canis familiaris [22] = species on record: Canis familiaris; assay: Maximum percent change in repolarization at 0.1 uM concentration on Canine Purkinje fibers.; type: functional, Canis lupus familiaris, Purkinje fiber; outline: as §3
Canis familiaris [23] = species on record: Canis familiaris; assay: Percent change in repolarization at 10 Purkinje fibers.; value ranges from -1-49; type: functional, Canis lupus familiaris, Purkinje fiber; outline: as §1
Canis familiaris [24] = species on record: Canis familiaris; assay: Maximum Percent change from control in the rate of rise of phase 0 of the action potential at 0.1 uM concentration on Canine Purkinje fibers.; design: species or system Canis lupus familiaris, Purkinje fiber; outline: as §3
Canis familiaris [25] = species on record: Canis familiaris; assay: Percent change from control in the functional refractory period (FRP) at 10 uM concentration on Canine ventricular muscle fibre.; design: species or system Canis lupus familiaris, Muscle tissue; outline: as §2
Cavia porcellus [26] = species on record: Cavia porcellus; assay: Concentration of compound ( ) which gives a 20% decrease in contractile force was tested on papillary muscle of guinea pig, activity was expressed as EC-20.; NR is not reached.; type: functional; settings: Muscle tissue; outline: as §4
Canis familiaris [27] = species on record: Canis familiaris; assay: Maximum Percent change from control in the rate of rise of phase 0 of the action potential at 10 uM concentration on Canine Purkinje fibers.; type: functional, Canis lupus familiaris, Purkinje fiber; settings: dog, in vitro; outline: as §3
Canis familiaris [28] = species on record: Canis familiaris; assay: Percent change from control in the rate of rise of phase 0 of the action potential at 10 uM concentration on Canine Purkinje fibers.; value ranges from -17.0-2.0; design: species or system Canis lupus familiaris, Purkinje fiber; settings: dog, in vitro
Canis familiaris [29] = species on record: Canis familiaris; assay: Maximum percent change in conduction time (CT) at 0.1 uM concentration tested on Canine ventricular muscle fibre; type: functional, Canis lupus familiaris, Muscle tissue; outline: as §2
Canis familiaris [30] = species on record: Canis familiaris; assay: Maximum percent change in conduction time (CT) at 1 uM concentration tested on Canine ventricular muscle fibre; type: functional, Canis lupus familiaris, Muscle tissue; outline: as §2

Vmax (Canis familiaris [1]): -15% and -39% | Vmax (Canis familiaris [8]): -31% | Vmax (Canis familiaris [10]): -11.3%
SMILES: CCN(CC)CCCNC(=O)c1cccc2[nH]ccc12
CT (Canis familiaris [2]): -7% | APD95 (Canis familiaris [3]): -7.7% | APD95 (Canis familiaris [4]): -3% | APD95 (Canis familiaris [5]): -26% | FRP (Canis familiaris [6]): 36% | CT (Canis familiaris [7]): -8.8% | FRP (Canis familiaris [9]): 11% | APD95 (Canis familiaris [11]): -22% | FRP (Canis familiaris [12]): 10% | CT (Canis familiaris [13]): 12%

Vmax (Canis familiaris [14]): -1% | Vmax (Canis familiaris [16]): 7% | Vmax (Canis familiaris [20]): 4.6%
SMILES: CCN(CC)CCCNC(=O)c1c(O)cc(C)nc1C
FRP (Canis familiaris [15]): 13% | CT (Canis familiaris [17]): Minimal | APD95 (Canis familiaris [18]): 4% | EC20 (Cavia porcellus [19]): Not reached | APD95 (Canis familiaris [11]): 15% | APD95 (Canis familiaris [21]): 5% | CT (Canis familiaris [13]): -7% | APD95 (Canis familiaris [22]): 5%

Vmax (Canis familiaris [16]): -42% | Vmax (Canis familiaris [24]): -3% | Vmax (Canis familiaris [27]): -17% | Vmax (Canis familiaris [28]): -6.3%
SMILES: CCN(CC)CCNC(=O)c1[nH]c(C)c(C)c1C
APD95 (Canis familiaris [5]): -9% | APD95 (Canis familiaris [23]): 19.7% | CT (Canis familiaris [17]): Minimal | FRP (Canis familiaris [25]): 24% | EC20 (Cavia porcellus [26]): Not reached | FRP (Canis familiaris [9]): 24% | APD95 (Canis familiaris [11]): 12% | CT (Canis familiaris [29]): 7% | CT (Canis familiaris [30]): -5%
